Measured values published in ChEMBL document CHEMBL1275303, “Synthesis and antimicrobial activity of 2-substituted [4-(1,3,4-oxadiazol-2-yl methyl)] phthalazin-1(2H)-one derivatives” (2010).

Legend:
Staphylococcus aureus [1] = assay: Antimicrobial activity against Staphylococcus aureus at 100 ug/mL after 24 hrs by well plate method; assay type: functional; conditions: read-out: IZ
Procedure, shortened: (§1)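 Agar well diffusion in nutrient agar. About 1 cm³ of a 24 h broth culture was placed in sterile dishes, and molten agar at 45 °C was poured over it and set. 6 mm wells were bored and filled with compound in DMSO (100 or 50). Plates were incubated 24 h at 37 °C, and the inhibition zone was read in mm. Duplicate runs, with standard deviation; amoxicillin as reference.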

Salmonella typhi [2] = assay: Antimicrobial activity against Salmonella typhi at 50 ug/mL after 24 hrs by well plate method; assay type: functional, Salmonella enterica subsp. enterica serovar Typhi; conditions: Salmonella enterica, read-out: IZ
Procedure, shortened: (§2)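 Agar well diffusion in nutrient agar: about 1 cm³ of a 24 h broth culture placed in a sterile dish, molten agar at 45 °C poured over it and allowed to set. 6 mm holes cut with a sterile cork borer and filled with compound solution in DMSO. Incubated 24 h at 37 °C; inhibition zone diameter read in mm. Run in duplicate, standard deviation calculated.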

Bacillus subtilis [3] = assay: Antimicrobial activity against Bacillus subtilis at 50 ug/mL after 24 hrs by well plate method; assay type: functional; conditions: read-out: IZ; procedure, shortened: as §1
[4] = tested on: Chrysosporium keratinophilum; assay: Antimicrobial activity against Chrysosporium keratinophilum at 50 ug/mL after 72 hrs by well plate method; assay type: functional; conditions: read-out: IZ
Procedure, shortened: (§3)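 Antifungal well-plate assay on Sabouraud dextrose agar using a 72 h old broth culture of the fungal strain. Wells were filled with compound dissolved in DMSO (100 or 50), and the zone of inhibition around each well was measured. […] served as reference.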

Escherichia coli [5] = assay: Antimicrobial activity against Escherichia coli at 50 ug/mL after 24 hrs by well plate method; assay type: functional; conditions: read-out: IZ; procedure, shortened: as §1
Escherichia coli [6] = assay: Antimicrobial activity against Escherichia coli at 100 ug/mL after 24 hrs by well plate method; assay type: functional; conditions: read-out: IZ; procedure, shortened: as §1
[7] = tested on: Chrysosporium keratinophilum; assay: Antimicrobial activity against Chrysosporium keratinophilum at 100 ug/mL after 72 hrs by well plate method; assay type: functional; conditions: read-out: IZ; procedure, shortened: as §3
Nannizzia gypsea [8] = assay: Antimicrobial activity against Microsporum gypseum at 50 ug/mL after 72 hrs by well plate method; assay type: functional; conditions: read-out: IZ; procedure, shortened: as §3
Staphylococcus aureus [9] = assay: Antimicrobial activity against Staphylococcus aureus at 50 ug/mL after 24 hrs by well plate method; assay type: functional; conditions: read-out: IZ; procedure, shortened: as §1
Candida albicans [10] = assay: Antimicrobial activity against Candida albicans at 50 ug/mL after 72 hrs by well plate method; assay type: functional; conditions: read-out: IZ; procedure, shortened: as §3
Bacillus subtilis [11] = assay: Antimicrobial activity against Bacillus subtilis at 100 ug/mL after 24 hrs by well plate method; assay type: functional; conditions: read-out: IZ; procedure, shortened: as §1
Aspergillus flavus [12] = assay: Antimicrobial activity against Aspergillus flavus at 100 ug/mL after 72 hrs by well plate method; assay type: functional; conditions: read-out: IZ
Candida albicans [13] = assay: Antimicrobial activity against Candida albicans at 100 ug/mL after 72 hrs by well plate method; assay type: functional; conditions: read-out: IZ; procedure, shortened: as §3
Aspergillus flavus [14] = assay: Antimicrobial activity against Aspergillus flavus at 50 ug/mL after 72 hrs by well plate method; assay type: functional; conditions: read-out: IZ
Nannizzia gypsea [15] = assay: Antimicrobial activity against Microsporum gypseum at 100 ug/mL after 72 hrs by well plate method; assay type: functional; conditions: read-out: IZ; procedure, shortened: as §3
Salmonella typhi [16] = assay: Antimicrobial activity against Salmonella typhi at 100 ug/mL after 24 hrs by well plate method; assay type: functional, Salmonella enterica subsp. enterica serovar Typhi; conditions: Salmonella enterica, read-out: IZ; procedure, shortened: as §2

SMILES | zone of inhibition at 100 µg/mL (Staphylococcus aureus [1]) [mm] | zone of inhibition at 50 µg/mL (Salmonella typhi [2]) [mm] | zone of inhibition at 50 µg/mL (Bacillus subtilis [3]) [mm] | zone of inhibition at 50 µg/mL [4] [mm] | zone of inhibition at 50 µg/mL (Escherichia coli [5]) [mm] | zone of inhibition at 100 µg/mL (Escherichia coli [6]) [mm] | zone of inhibition at 100 µg/mL [7] [mm] | zone of inhibition at 50 µg/mL (Nannizzia gypsea [8]) [mm] | zone of inhibition at 50 µg/mL (Staphylococcus aureus [9]) [mm] | zone of inhibition at 50 µg/mL (Candida albicans [10]) [mm] | zone of inhibition at 100 µg/mL (Bacillus subtilis [11]) [mm] | zone of inhibition at 100 µg/mL (Aspergillus flavus [12]) [mm] | zone of inhibition at 100 µg/mL (Candida albicans [13]) [mm] | zone of inhibition at 50 µg/mL (Aspergillus flavus [14]) [mm] | zone of inhibition at 100 µg/mL (Nannizzia gypsea [15]) [mm] | zone of inhibition at 100 µg/mL (Salmonella typhi [16]) [mm]
O=c1c2ccccc2c(Cc2nnc(-c3ccsc3)o2)nn1Cc1cnc(Cl)s1 | 10 | 7 | 4 | 5.5 | 10 | 16 | 11.5 | 6.5 | 7 | 4.5 | 8 | 8.5 | 8.5 | 3.5 | 9.5 | 12
Cc1ccccc1-c1nnc(Cc2nn(Cc3cnc(Cl)s3)c(=O)c3ccccc23)o1 | 2 | 3 | 2 | 0 | 6 | 6 | 3.5 | 1 | 0 | 0 | 5 | 2 | 3.5 | 1 | 3 | 5
O=c1c2ccccc2c(Cc2nnc(-c3ccc(Cl)nc3)o2)nn1Cc1cnc(Cl)s1 | 7 | 3 | 4 | 5.5 | 8 | 12 | 8.5 | 4 | 4 | 9.5 | 6 | 8 | 10.5 | 4 | 7.5 | 5
Cc1nnc(Cc2nn(CCN3CCOCC3)c(=O)c3ccccc23)o1 | 3.5 | 1.5 | 0 | 0 | 0 | 2.5 | 0 | 0 | 0 | 1 | 1 | 3.5 | 2.5 | 1 | 3.5 | 4.5
O=c1c2ccccc2c(Cc2nnc(C(F)(F)F)o2)nn1CCN1CCOCC1 | 0 | 0 | 2 | 2 | 0 | 3.5 | 4.5 | 2 | 0 | 0.5 | 5 | 5.5 | 3.5 | 2.5 | 4 | 2.5
O=c1c2ccccc2c(Cc2nnc(C3CC3)o2)nn1CCN1CCOCC1 | 1.5 | 2.5 | 3.5 | 0.5 | 1.5 | 5 | 2.5 | 3.5 | 0 | 2.5 | 5.5 | 5 | 4.5 | 2.5 | 6 | 6.5
O=c1c2ccccc2c(Cc2nnc(-c3ccc(F)cc3)o2)nn1CCN1CCOCC1 | 1 | 3.5 | 3 | 2.5 | 0 | 2 | 5.5 | 4 | 0 | 2.5 | 6 | 4 | 5.5 | 2 | 7.5 | 5
O=c1c2ccccc2c(Cc2nnc(-c3ccc(Cl)cc3)o2)nn1CCN1CCOCC1 | 8 | 3 | 2 | 0 | 3 | 7 | 1.5 | 1 | 5 | 1 | 4 | 1 | 3.5 | 0 | 3 | 4.5
Cc1ccccc1-c1nnc(Cc2nn(CCN3CCOCC3)c(=O)c3ccccc23)o1 | 3.5 | 2.5 | 2.5 | 0 | 2.5 | 5.5 | 2.5 | 1 | 1.5 | 0 | 4.5 | 3 | 1.5 | 1.5 | 2 | 5
O=c1c2ccccc2c(Cc2nnc(-c3ccsc3)o2)nn1CCN1CCOCC1 | 5 | 4.5 | 3 | 3.5 | 3.5 | 8.5 | 6.5 | 7.5 | 3.5 | 4.5 | 6 | 9.5 | 7.5 | 6.5 | 10.5 | 7.5
